Measurements published in ChEMBL document CHEMBL4715836, “Synthesis and characterization of quinoline-carbaldehyde derivatives as novel inhibitors for leishmanial methionine aminopeptidase 1” (Eur J Med Chem, 2020).
Calls of active or inactive are those of the source. The rule behind the calls is not given here.

Legend:
[1] = Inhibition of Leishmania donovani MetAP1 expressed in Escherichia coli BL21 (DE3) using L-methionine-4-methyl-coumary1-7-amide as substrate preincubated for 30 mins followed by substrate addition and measured at 1 min interval for 30 mins by spectrofluorometric method
How it was run: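 His-tagged LdMetAP1 from pET28a, purified by Ni-NTA and gel filtration. Enzyme preincubated 30 min in metal-supplemented assay buffer with compound. L-Met-AMC added at 125 µM and fluorescence recorded. Percent inhibition taken as the net fluorescence decrease against control reactions; IC50 from a range of compound concentrations.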

Leishmania donovani [2] = assay: Competitive inhibition of Leishmania donovani MetAP1 expressed in Escherichia coli BL21 (DE3) at 1 to 10 uM using varying levels of L-methionine-4-methyl-coumary1-7-amide as substrate preincubated for 30 mins followed by substrate addition and measured for 30 mins by Lineweaver-burk plot analysis; conditions: dose 1-10 µM, time 60.0 min
[3] = Binding affinity to Leishmania donovani MetAP1 expressed in Escherichia coli BL21 (DE3) by surface plasmon resonance analysis
How it was run: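 Recombinant LdMetAP1 amine-coupled to a CM-5 dextran chip. Running and injection buffer was 1X PBS pH 7.4 with 0.05% P-20. Compounds in 2% DMSO injected over the chip at a range of concentrations to record response units. After solvent correction, kinetics fitted to a 1:1 Langmuir binding model.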

[4] = Cytotoxicity against mouse embryonic fibroblasts measured after 48 hrs by MTT assay; conditions: Fibroblast
How it was run: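 Mouse embryonic fibroblasts exposed to compounds at 0, 50, 100 and 200 µM for 48 h. MTT solution (5 mg/ml) then added for 4 h at 37°C. Formazan dissolved in DMSO and absorbance read at 570 nm.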

Leishmania donovani [5] = assay: Binding affinity to Leishmania donovani MetAP1 expressed in Escherichia coli BL21 (DE3) assessed as intrinsic fluorescence quenching of tryptophan residues measured after 30 mins by fluorescence spectroscopic method
How it was run: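 LdMetAP1 at 1 µM final in 20 mM Tris-HCl pH 7.5, 50 mM NaCl, incubated with compounds for 30 min at 25°C. Tryptophan fluorescence read at excitation ~295 nm, emission ~300-400 nm. F0/F1 plotted against compound concentration. KSV from linear regression; binding parameters from modified Stern-Volmer plots.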

Leishmania donovani [6] = assay: Uncompetitive inhibition of Leishmania donovani MetAP1 expressed in Escherichia coli BL21 (DE3) at 1 to 10 uM using varying levels of L-methionine-4-methyl-coumary1-7-amide as substrate preincubated for 30 mins followed by substrate addition and measured for 30 mins by Lineweaver-burk plot analysis; conditions: dose 1-10 µM, time 60.0 min

SMILES	IC50 [1]	other results
O=C1CSC(c2ccc3cccc(O)c3n2)N1c1ccc(C(F)(F)F)cc1 (stereo unspecified)	54.1 µM	–
Cc1ccc(N2C(=O)CSC2c2ccc3cccc(O)c3n2)cc1 (stereo unspecified)	1.31 µM	inhibition (Leishmania donovani [2]): Active; Kd [3]: 0.0215 µM; IC50 [4]: > 200 µM; Activity (Leishmania donovani [5]): Dose-dependent effect
COc1cccc(N2C(=O)CSC2c2ccc3cccc(O)c3n2)c1 (stereo unspecified)	39.7 µM	–
COc1cc(N2C(=O)CSC2c2ccc3cccc(O)c3n2)cc(OC)c1OC (stereo unspecified)	12.9 µM	–
CC(C)c1ccc(N2C(=O)CSC2c2ccc3cccc(O)c3n2)cc1 (stereo unspecified)	37.4 µM	–
O=C1CSC(c2ccc3cccc(O)c3n2)N1c1ccc(Oc2ccccc2)cc1 (stereo unspecified)	43.8 µM	–
O=C1CSC(c2ccc3cccc(O)c3n2)N1c1ccc(Cl)cc1 (stereo unspecified)	1.1 µM	inhibition (Leishmania donovani [2]): Active; Kd [3]: 0.015 µM; IC50 [4]: > 200 µM; Activity (Leishmania donovani [5]): Dose-dependent effect
O=C1CSC(c2ccc3cccc(O)c3n2)N1c1ccccc1 (stereo unspecified)	79.9 µM	–
COc1cc(OC)cc(N2C(=O)CSC2c2ccc3cccc(O)c3n2)c1 (stereo unspecified)	18.4 µM	–
COc1ccc(N2C(=O)CSC2c2ccc3cccc(O)c3n2)cc1OC (stereo unspecified)	26.4 µM	–
O=C1CSC(c2ccc3cccc(O)c3n2)N1c1ccc(Br)cc1 (stereo unspecified)	36.8 µM	–
COc1ccccc1N1C(=O)CSC1c1ccc2cccc(O)c2n1 (stereo unspecified)	18.4 µM	–
O=C1CSC(c2ccc3cccc(O)c3n2)N1c1ccc(I)cc1 (stereo unspecified)	252 µM	–
COc1ccc(N2C(=O)CSC2c2ccc3cccc(O)c3n2)cc1 (stereo unspecified)	62.5 µM	–
O=C1CSC(c2ccc3cccc(O)c3n2)N1c1ccc(F)cc1 (stereo unspecified)	45.5 µM	–
O=C1CSC(c2ccc3cccc(O)c3n2)N1c1cccc(OC(F)(F)F)c1 (stereo unspecified)	46.4 µM	–
N#Cc1cccc(N2C(=O)CSC2c2ccc3cccc(O)c3n2)c1 (stereo unspecified)	11.7 µM	inhibition (Leishmania donovani [2]): Active; Kd [3]: 0.0154 µM; IC50 [4]: > 250 µM; Activity (Leishmania donovani [5]): Dose-dependent effect
Cc1cccc(N2C(=O)CSC2c2ccc3cccc(O)c3n2)c1 (stereo unspecified)	27.9 µM	–
O=C1CSC(c2ccc3cccc(O)c3n2)N1c1cccc(F)c1 (stereo unspecified)	8.8 µM	Kd [3]: 0.000161 µM; inhibition (Leishmania donovani [6]): Active; IC50 [4]: 120 µM; Activity (Leishmania donovani [5]): Dose-dependent effect
O=C1CSC(c2ccc3cccc(O)c3n2)N1c1cccc(Br)c1 (stereo unspecified)	46.1 µM	–
